Reference: ChEMBL document CHEMBL1147895, “Novel synthetic approach to N-aryl-4-(3-pyridyl)thiazol-2-amine and analogues using HMCM-41 as catalyst, and their biological evaluation as human platelet aggregation inhibitors” (Eur J Med Chem, 2007)

Test system: Platelet
Assay: Inhibition of ADP-induced human platelet aggregation
Format: functional, cell-based
Method in brief: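 Human PRP from fasted, medication-free healthy male volunteers: citrated blood (0.38% final) spun at 800 rpm for 10 min; PPP from a 2500 rpm, 10 min spin. Compounds in DMSO (0.01% final) preincubated 2 min at 37 °C before ADP activation. Born turbidimetry; maximum curve height read, % inhibition versus vehicle; IC50 from linear regression of % inhibition against concentration.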

Structure (SMILES) | IC50 [nM]
CC(C)(C(=O)O)N1CCC(Nc2nc(-c3ccc(C(=N)N)cc3)cs2)CC1 | > 10000
N=C(N)c1ccc(-c2csc(N(CCC(=O)O)C3CCN(CC(=O)O)CC3)n2)cc1 | 46
N=C(N)c1ccc(-c2csc(N(Cc3ccccc3)C3CCN(CC(=O)O)CC3)n2)cc1 | 230
N=C(N)c1ccc(-c2csc(NC3CCN(CCC(=O)O)CC3)n2)cc1 | 1800
N=C(N)c1ccc(-c2csc(NC3CCN(C(C(=O)O)c4ccccc4Cl)CC3)n2)cc1 (stereo not drawn) | 6000
CN(c1nc(-c2ccc(C(=N)N)cc2)cs1)C1CCN(CC(=O)O)CC1 | 160
N=C(N)c1ccc(-c2csc(N(CCCC(=O)O)C3CCN(CC(=O)O)CC3)n2)cc1 | 96
N=C(N)c1ccc(-c2csc(N(CC(=O)O)C3CCN(CC(=O)O)CC3)n2)cc1 | 170
CCc1cccc(CC)c1Nc1nc(-c2cccnc2)cs1 | 2190
c1cncc(-c2csc(Nc3cccc4ccccc34)n2)c1 | 2890
Nc1nc(-c2cccnc2)c[s+]1[O-] (stereo not drawn) | 1410
Cc1ccc(Nc2nc(-c3cccnc3)cs2)cc1 | 2000

Next, values leading:

IC50 [nM] | Structure (SMILES)
42 | N=C(N)c1ccc(-c2csc(NC3CCN(CC(=O)O)CC3)n2)cc1
65 | N=C(N)c1ccc(-c2csc(NC3CCN(C(C(=O)O)c4ccccc4)CC3)n2)cc1 (stereo not drawn)
85 | N=C(N)c1ccc(-c2csc(NC3CCN(C(CC(=O)O)C(=O)O)CC3)n2)cc1 (stereo not drawn)
250 | CC(C(=O)O)N1CCC(Nc2nc(-c3ccc(C(=N)N)cc3)cs2)CC1 (stereo not drawn)
1350 | CCc1ccccc1Nc1nc(-c2cccnc2)cs1
484 | Fc1ccccc1Nc1nc(-c2cccnc2)cs1
